Source: ChEMBL document CHEMBL3853352, “Anti-tubercular activities of 5,6,7,8-tetrahydrobenzo[4,5]thieno[2,3-d]pyrimidin-4-amine analogues endowed with high activity toward non-replicative Mycobacterium tuberculosis” (Bioorg Med Chem, 2016)
≈ marks a conversion by molar mass, not a printed value.

Tests used:
[1] = tested on: Mycobacterium tuberculosis; test: Antimycobacterial activity against dormant stage of Mycobacterium tuberculosis H37Rv assessed as reduction in bacterial growth under nutrient starved conditions at 10 ug/ml for 7 days measured after 28 days; type: functional
In short: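 H37Rv grown in 7H9/OADC, washed twice and resuspended in PBS, then held in sealed bottles at 37 °C for 6 weeks. Starved cultures exposed to compound at 10 ug/ml for 7 days. Cells diluted 10-fold serially to 10^-6 in 7H9/OADC and plated in triplicate. Incubated 28 days at 37 °C without agitation; wells with visible growth scored positive and MPN calculated.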

[2] = Cytotoxicity against mouse RAW264.7 cells assessed as inhibition of cell proliferation at 50 ug/ml after 48 hrs by MTT assay; type: toxicity
In short: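 RAW 264.7 mouse macrophages grown in RPMI with 10% FBS and penicillin/streptomycin, then seeded at about 5000 cells/well on poly-L-lysine-coated plates. Pre-incubated 24 h at 37 °C, 5% CO2, then exposed to compound for 48 h. MTT (0.5 mg/ml) added for 3 h and formazan read at 595 nm.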

[3] = Inhibition of Mycobacterium tuberculosis ADH assessed as decrease in conversion of L-alanine to pyruvate by measuring NADH by spectrophotometry; set-up: species or system Mycobacterium tuberculosis H37Rv
In short: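 Mtb L-AlaDH oxidative deamination of L-alanine to pyruvate at 37 °C. NADH formation read at 340 nm. Compounds tested from 25 µM to 0.5 µM. Background read from the reaction mixture without enzyme. IC50 values calculated from the concentration series.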

[4] = tested on: Mycobacterium tuberculosis; test: Antimycobacterial activity against Mycobacterium tuberculosis H37Rv after 7 days by MABA; type: functional; details: 168 h
In short: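 M. tuberculosis H37Rv inoculum taken from fresh LJ medium, resuspended in 7H9-S (7H9, 0.1% casitone, 0.5% glycerol, OADC), adjusted to McFarland No. 1 and diluted 1:20. Serial two-fold drug dilutions in 7H9-S, with growth and sterile controls. Incubated 7 days at 37 °C in normal atmosphere, then alamar blue added and incubated overnight. MIC = lowest concentration preventing the blue-to-pink change.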

[5] = tested on: Mycobacterium tuberculosis H37Rv; test: Inhibition of Mycobacterium tuberculosis ADH assessed as decrease in conversion of L-alanine to pyruvate at 25 uM by measuring NADH by spectrophotometry
[6] = molecular target: T1, L-lysine-epsilon aminotransferase (Mycobacterium tuberculosis) (UniProt P9WQ77); test: Inhibition of Mycobacterium tuberculosis LAT at 25 uM
T1 sequence (whole entry): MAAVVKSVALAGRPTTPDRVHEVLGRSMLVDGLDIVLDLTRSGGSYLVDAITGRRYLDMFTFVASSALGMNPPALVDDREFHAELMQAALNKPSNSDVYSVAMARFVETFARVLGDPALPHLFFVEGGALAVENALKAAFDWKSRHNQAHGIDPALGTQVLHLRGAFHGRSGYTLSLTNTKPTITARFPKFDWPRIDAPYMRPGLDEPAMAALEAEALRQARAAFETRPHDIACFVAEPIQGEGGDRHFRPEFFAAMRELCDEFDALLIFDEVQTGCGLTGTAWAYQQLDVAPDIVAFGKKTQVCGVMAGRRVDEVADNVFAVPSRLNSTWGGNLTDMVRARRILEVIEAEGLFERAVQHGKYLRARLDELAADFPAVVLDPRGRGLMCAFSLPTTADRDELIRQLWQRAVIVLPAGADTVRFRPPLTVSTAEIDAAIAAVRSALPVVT

CO[C@H]1/C=C/O[C@@]2(C)Oc3c(C)c(O)c4c(O)c(c(/C=N/N5CCN(C)CC5)c(O)c4c3C2=O)NC(=O)/C(C)=C\C=C\[C@H](C)[C@H](O)[C@@H](C)[C@@H](O)[C@@H](C)[C@H](OC(C)=O)[C@@H]1C [RIFAMPIN]
fold change (FC) [1]: 2 | inhibition at 48 h, 50 ug/ml [2]: 9.56% | IC50 [3]: > 25 µM | MIC [4]: 0.23 µM (≈ 0.189 µg/mL)

c1ccc(CNc2nc(-c3ccccc3)nc3sc4c(c23)CCCC4)cc1
fold change (FC) [1]: >1 | inhibition [5]: 50% | inhibition at 48 h, 50 ug/ml [2]: 26.5% | IC50 [3]: 9.68 µM | MIC [4]: 33.6 µM (≈ 12.5 µg/mL) | inhibition [6]: < 50%

Cc1ccc(Nc2nc(C3CC3)nc3sc4c(c23)CCCC4)cc1
inhibition [5]: 50% | inhibition at 48 h, 50 ug/ml [2]: 16.2% | IC50 [3]: 13.4 µM | MIC [4]: 74.5 µM (≈ 25 µg/mL) | inhibition [6]: < 50%

COc1ccc(Nc2nc(-c3ccccc3)nc3sc4c(c23)CCCC4)cc1
fold change (FC) [1]: >1 | inhibition [5]: 50% | inhibition at 48 h, 50 ug/ml [2]: 28.2% | IC50 [3]: 8.72 µM | MIC [4]: 16.1 µM (≈ 6.25 µg/mL) | inhibition [6]: < 50%

Fc1ccc(Nc2nc(C3CC3)nc3sc4c(c23)CCCC4)cc1
fold change (FC) [1]: >1 | inhibition at 48 h, 50 ug/ml [2]: 4.82% | IC50 [3]: 8.91 µM | MIC [4]: 36.8 µM (≈ 12.5 µg/mL) | inhibition [6]: < 50%

c1ccc(CNc2nc(C3CC3)nc3sc4c(c23)CCCC4)cc1
fold change (FC) [1]: >1 | inhibition [5]: 50% | inhibition at 48 h, 50 ug/ml [2]: 23.1% | IC50 [3]: 4.23 µM | MIC [4]: 18.6 µM (≈ 6.25 µg/mL) | inhibition [6]: < 50%

CCc1nc(Nc2ccc(C)cc2)c2c3c(sc2n1)CCCC3
fold change (FC) [1]: >1 | inhibition [5]: 50% | inhibition at 48 h, 50 ug/ml [2]: 15.6% | IC50 [3]: 3.26 µM | MIC [4]: 77.3 µM (≈ 25 µg/mL) | inhibition [6]: < 50%

Cc1ccc(Nc2nc(-c3ccccc3)nc3sc4c(c23)CCCC4)c(C)c1
fold change (FC) [1]: >1 | inhibition [5]: 50% | inhibition at 48 h, 50 ug/ml [2]: 7.97% | IC50 [3]: 9.96 µM | MIC [4]: 16.2 µM (≈ 6.25 µg/mL) | inhibition [6]: < 50%

CCc1nc(Nc2ccc(OC)cc2)c2c3c(sc2n1)CCCC3
fold change (FC) [1]: >1 | inhibition [5]: 50% | inhibition at 48 h, 50 ug/ml [2]: 15.2% | IC50 [3]: 4.68 µM | MIC [4]: 73.7 µM (≈ 25 µg/mL) | inhibition [6]: < 50%

COc1c(N2C[C@@H]3CCCN[C@@H]3C2)c(F)cc2c(=O)c(C(=O)O)cn(C3CC3)c12 [MOXIFLOXACIN]
fold change (FC) [1]: 2.7 | IC50 [3]: > 25 µM | MIC [4]: 1.26 µM (≈ 0.506 µg/mL)

CC[C@@H](CO)NCCN[C@@H](CC)CO [ETHAMBUTOL]
IC50 [3]: > 25 µM | MIC [4]: 7.64 µM (≈ 1.56 µg/mL)

c1ccc(Nc2nc(-c3ccccc3)nc3sc4c(c23)CCCC4)cc1
fold change (FC) [1]: >1 | inhibition [5]: 50% | inhibition at 48 h, 50 ug/ml [2]: 7.15% | IC50 [3]: 11.4 µM | MIC [4]: 4.36 µM (≈ 1.56 µg/mL) | inhibition [6]: < 50%

CCc1nc(Nc2ccccc2)c2c3c(sc2n1)CCCC3
fold change (FC) [1]: >1 | inhibition [5]: 50% | inhibition at 48 h, 50 ug/ml [2]: 7.82% | IC50 [3]: 15.1 µM | MIC [4]: 20.2 µM (≈ 6.25 µg/mL) | inhibition [6]: < 50%

Brc1ccc(Nc2nc(-c3ccccc3)nc3sc4c(c23)CCCC4)cc1
fold change (FC) [1]: >1 | inhibition [5]: 50% | inhibition at 48 h, 50 ug/ml [2]: 20.4% | IC50 [3]: 8.7 µM | MIC [4]: 28.6 µM (≈ 12.5 µg/mL) | inhibition [6]: < 50%

Fc1ccc(Nc2nc(-c3ccccc3)nc3sc4c(c23)CCCC4)cc1
inhibition [5]: 50% | inhibition at 48 h, 50 ug/ml [2]: 33.4% | IC50 [3]: 12.2 µM | MIC [4]: 33.3 µM (≈ 12.5 µg/mL) | inhibition [6]: < 50%

Clc1ccc(Nc2nc(-c3ccccc3)nc3sc4c(c23)CCCC4)cc1
fold change (FC) [1]: >1 | inhibition [5]: 50% | inhibition at 48 h, 50 ug/ml [2]: 20.8% | IC50 [3]: 2.72 µM | MIC [4]: 63.8 µM (≈ 25 µg/mL) | inhibition [6]: < 50%

c1ccc(Nc2nc(C3CC3)nc3sc4c(c23)CCCC4)cc1
inhibition at 48 h, 50 ug/ml [2]: 8.8% | IC50 [3]: > 25 µM | MIC [4]: 9.72 µM (≈ 3.12 µg/mL) | inhibition [6]: < 50%

Cc1cccc(C)c1Nc1nc(C2CC2)nc2sc3c(c12)CCCC3
fold change (FC) [1]: >1 | inhibition [5]: 50% | inhibition at 48 h, 50 ug/ml [2]: 13.5% | IC50 [3]: 7.55 µM | MIC [4]: 17.9 µM (≈ 6.25 µg/mL) | inhibition [6]: < 50%

CCc1nc(NCc2ccccc2)c2c3c(sc2n1)CCCC3
fold change (FC) [1]: >1 | inhibition [5]: 50% | inhibition at 48 h, 50 ug/ml [2]: 7.05% | IC50 [3]: 6.03 µM | MIC [4]: 38.6 µM (≈ 12.5 µg/mL) | inhibition [6]: < 50%

Cc1ccc(Nc2nc(-c3ccccc3)nc3sc4c(c23)CCCC4)cc1
fold change (FC) [1]: >1 | inhibition [5]: 50% | inhibition at 48 h, 50 ug/ml [2]: 41.1% | IC50 [3]: 7.97 µM | MIC [4]: 33.6 µM (≈ 12.5 µg/mL) | inhibition [6]: < 50%

c1ccc(CCNc2nc(C3CC3)nc3sc4c(c23)CCCC4)cc1
inhibition [5]: 50% | inhibition at 48 h, 50 ug/ml [2]: 17.4% | IC50 [3]: 17 µM | MIC [4]: 35.8 µM (≈ 12.5 µg/mL) | inhibition [6]: < 50%

NNC(=O)c1ccncc1 [ISONIAZID]
fold change (FC) [1]: 1.2 | inhibition at 48 h, 50 ug/ml [2]: 12.2% | IC50 [3]: > 25 µM | MIC [4]: 0.66 µM (≈ 0.0905 µg/mL)

CCc1nc(Nc2ccc(C)cc2C)c2c3c(sc2n1)CCCC3
fold change (FC) [1]: >1 | inhibition [5]: 50% | inhibition at 48 h, 50 ug/ml [2]: 9.65% | IC50 [3]: 7.41 µM | MIC [4]: 74.1 µM (≈ 25 µg/mL) | inhibition [6]: < 50%

Brc1ccc(Nc2nc(C3CC3)nc3sc4c(c23)CCCC4)cc1
fold change (FC) [1]: >1 | inhibition [5]: 50% | inhibition at 48 h, 50 ug/ml [2]: 33.4% | IC50 [3]: 8.93 µM | MIC [4]: 15.6 µM (≈ 6.25 µg/mL) | inhibition [6]: < 50%

Cc1ccc(C)c(Nc2nc(C3CC3)nc3sc4c(c23)CCCC4)c1
fold change (FC) [1]: >1 | inhibition [5]: 50% | inhibition at 48 h, 50 ug/ml [2]: 16.3% | IC50 [3]: 2.07 µM | MIC [4]: 35.8 µM (≈ 12.5 µg/mL) | inhibition [6]: < 50%

CCc1nc(Nc2cc(C)ccc2C)c2c3c(sc2n1)CCCC3
inhibition at 48 h, 50 ug/ml [2]: 29.9% | IC50 [3]: > 25 µM | MIC [4]: 74.1 µM (≈ 25 µg/mL) | inhibition [6]: < 50%

Clc1ccc(Nc2nc(C3CC3)nc3sc4c(c23)CCCC4)cc1
inhibition [5]: 50% | inhibition at 48 h, 50 ug/ml [2]: 15.5% | IC50 [3]: 11.1 µM | MIC [4]: 8.78 µM (≈ 3.12 µg/mL) | inhibition [6]: < 50%

COc1ccc(Nc2nc(C3CC3)nc3sc4c(c23)CCCC4)cc1
fold change (FC) [1]: >1 | inhibition at 48 h, 50 ug/ml [2]: 34.4% | IC50 [3]: > 25 µM | MIC [4]: 17.8 µM (≈ 6.25 µg/mL) | inhibition [6]: < 50%
